From ChEMBL document CHEMBL4184148 (Bioorg Med Chem Lett, 2017)

Key:
[1] = target: Casein kinase II subunit alpha (Homo sapiens) (UniProt P68400); assay: Binding affinity to wild-type human full length CSNK2A1 (M1 to Q391 residues) expressed in HEK293 cells at 1 uM by Kinomescan method relative to control; assay type: cell-based
In short: (§1)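 Run as one kinome-wide competition binding panel with each compound at a single fixed concentration. Results were plotted as a kinome-wide selectivity map.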

[2] = target: Cyclin-dependent kinase 9 (Homo sapiens) (UniProt P50750); assay: Binding affinity to wild-type human full length CDK9 (M1 to F372 residues) expressed in Escherichia coli BL21 at 1 uM by Kinomescan method relative to control; in short: as §1
[3] = target: Mitogen-activated protein kinase 11 (Homo sapiens) (UniProt Q15759); assay: Binding affinity to wild-type human full length p38-beta (M1 to Q364 residues) expressed in Escherichia coli BL21 at 1 uM by Kinomescan method relative to control
In short: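 Kinome-wide competition binding panel run by an outside provider, with each compound tested at a single concentration. Activity is read against the kinase panel.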

[4] = target: Misshapen-like kinase 1 (Homo sapiens) (UniProt Q8N4C8); assay: Binding affinity to wild-type human partial length MINK (M1 to K312 residues) expressed in HEK293 cells at 1 uM by Kinomescan method relative to control; assay type: cell-based
Chain of Misshapen-like kinase 1 (Homo sapiens) (Q8N4C8 whole entry, looked up, the tested form may be a part): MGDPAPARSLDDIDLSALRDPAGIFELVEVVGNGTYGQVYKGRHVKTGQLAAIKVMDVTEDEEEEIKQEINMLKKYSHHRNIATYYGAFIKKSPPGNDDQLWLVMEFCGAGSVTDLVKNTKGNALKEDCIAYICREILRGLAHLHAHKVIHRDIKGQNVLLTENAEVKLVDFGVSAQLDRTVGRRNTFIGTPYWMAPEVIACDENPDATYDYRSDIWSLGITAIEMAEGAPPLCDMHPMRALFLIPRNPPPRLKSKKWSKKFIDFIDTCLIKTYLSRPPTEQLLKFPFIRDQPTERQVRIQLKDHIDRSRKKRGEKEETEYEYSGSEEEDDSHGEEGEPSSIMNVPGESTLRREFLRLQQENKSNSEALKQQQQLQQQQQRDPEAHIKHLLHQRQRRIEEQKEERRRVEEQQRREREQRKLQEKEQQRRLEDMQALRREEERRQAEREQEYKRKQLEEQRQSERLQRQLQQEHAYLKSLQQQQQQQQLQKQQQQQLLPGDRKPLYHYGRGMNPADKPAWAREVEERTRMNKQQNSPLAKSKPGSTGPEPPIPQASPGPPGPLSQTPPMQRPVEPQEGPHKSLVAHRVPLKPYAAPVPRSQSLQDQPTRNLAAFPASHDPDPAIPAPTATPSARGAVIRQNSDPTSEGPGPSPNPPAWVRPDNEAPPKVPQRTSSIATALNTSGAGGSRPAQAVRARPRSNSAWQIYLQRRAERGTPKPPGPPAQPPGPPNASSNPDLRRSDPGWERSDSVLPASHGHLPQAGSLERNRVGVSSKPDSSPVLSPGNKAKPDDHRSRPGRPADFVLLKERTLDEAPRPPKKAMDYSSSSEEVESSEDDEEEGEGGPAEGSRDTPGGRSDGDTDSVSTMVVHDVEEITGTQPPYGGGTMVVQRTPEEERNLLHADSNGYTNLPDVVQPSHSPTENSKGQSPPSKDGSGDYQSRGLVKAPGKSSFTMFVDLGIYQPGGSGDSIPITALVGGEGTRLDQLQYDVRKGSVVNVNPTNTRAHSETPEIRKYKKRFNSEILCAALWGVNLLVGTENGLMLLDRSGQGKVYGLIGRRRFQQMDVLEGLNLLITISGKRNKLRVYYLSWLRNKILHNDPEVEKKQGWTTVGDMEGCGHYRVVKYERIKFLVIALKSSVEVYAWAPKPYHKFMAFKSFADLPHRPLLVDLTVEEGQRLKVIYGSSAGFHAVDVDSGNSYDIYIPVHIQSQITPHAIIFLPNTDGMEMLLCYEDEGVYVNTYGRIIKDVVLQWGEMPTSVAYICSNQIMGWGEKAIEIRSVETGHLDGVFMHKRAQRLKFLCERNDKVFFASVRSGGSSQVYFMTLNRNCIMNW

[5] = target: Eukaryotic translation initiation factor 2-alpha kinase 1 (Homo sapiens) (UniProt Q9BQI3); assay: Binding affinity to wild-type human partial length EIF2AK1 (Q147 to E603 residues) expressed in HEK293 cells at 1 uM by Kinomescan method relative to control; assay type: cell-based
[6] = target: Tyrosine-protein kinase Fyn (Homo sapiens) (UniProt P06241); assay: Binding affinity to wild-type human partial length FYN (T243 to L534 residues) expressed in Escherichia coli BL21 at 1 uM by Kinomescan method relative to control
[7] = target: Dual specificity mitogen-activated protein kinase kinase 3 (Homo sapiens) (UniProt P46734); assay: Binding affinity to wild-type human full length MEK3 (M1 to S318 residues) expressed in HEK293 cells at 1 uM by Kinomescan method relative to control; assay type: cell-based; in short: as §1
[8] = target: Epidermal growth factor receptor (Homo sapiens) (UniProt P00533); assay: Binding affinity to human partial length EGFR L747-T751del/Sins mutant expressed in Escherichia coli BL21 at 1 uM by Kinomescan method relative to control
[9] = test system: Serine/threonine-protein kinase B-raf (Homo sapiens), P15056 [V600E]; assay: Binding affinity to human partial length BRAF V600E mutant (S429 to E741 residues) expressed in HEK293 cells at 1 uM by Kinomescan method relative to control; assay type: cell-based
Chain of Serine/threonine-protein kinase B-raf (Homo sapiens), P15056 [V600E] (P15056 whole entry V600E, the tested form may be a part): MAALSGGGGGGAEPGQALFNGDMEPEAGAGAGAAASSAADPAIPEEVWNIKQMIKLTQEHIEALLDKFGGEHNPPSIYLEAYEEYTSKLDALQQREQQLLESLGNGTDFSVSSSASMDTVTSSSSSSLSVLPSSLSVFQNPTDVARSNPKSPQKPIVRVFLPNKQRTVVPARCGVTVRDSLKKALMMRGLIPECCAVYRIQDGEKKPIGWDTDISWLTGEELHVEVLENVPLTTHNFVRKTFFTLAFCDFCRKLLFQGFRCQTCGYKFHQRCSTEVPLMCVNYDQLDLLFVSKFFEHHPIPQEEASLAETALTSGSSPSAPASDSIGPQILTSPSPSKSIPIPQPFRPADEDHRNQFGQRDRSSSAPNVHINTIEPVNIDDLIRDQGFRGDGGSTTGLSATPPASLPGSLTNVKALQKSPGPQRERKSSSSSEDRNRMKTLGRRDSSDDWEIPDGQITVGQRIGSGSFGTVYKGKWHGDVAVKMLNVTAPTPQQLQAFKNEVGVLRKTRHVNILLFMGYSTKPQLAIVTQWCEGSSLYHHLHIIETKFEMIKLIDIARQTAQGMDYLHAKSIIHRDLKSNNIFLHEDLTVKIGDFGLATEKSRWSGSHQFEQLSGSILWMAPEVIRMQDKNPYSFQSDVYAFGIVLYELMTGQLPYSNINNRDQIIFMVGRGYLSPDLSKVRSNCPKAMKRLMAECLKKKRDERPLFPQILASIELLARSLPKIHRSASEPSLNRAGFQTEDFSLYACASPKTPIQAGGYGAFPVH

[10] = target: Tyrosine-protein kinase ITK/TSK (Homo sapiens) (UniProt Q08881); assay: Binding affinity to wild-type human partial length ITK (R335 to L620 residues) expressed in Escherichia coli BL21 at 1 uM by Kinomescan method relative to control
Chain of Tyrosine-protein kinase ITK/TSK (Homo sapiens) (Q08881 whole entry, the tested form may be a part): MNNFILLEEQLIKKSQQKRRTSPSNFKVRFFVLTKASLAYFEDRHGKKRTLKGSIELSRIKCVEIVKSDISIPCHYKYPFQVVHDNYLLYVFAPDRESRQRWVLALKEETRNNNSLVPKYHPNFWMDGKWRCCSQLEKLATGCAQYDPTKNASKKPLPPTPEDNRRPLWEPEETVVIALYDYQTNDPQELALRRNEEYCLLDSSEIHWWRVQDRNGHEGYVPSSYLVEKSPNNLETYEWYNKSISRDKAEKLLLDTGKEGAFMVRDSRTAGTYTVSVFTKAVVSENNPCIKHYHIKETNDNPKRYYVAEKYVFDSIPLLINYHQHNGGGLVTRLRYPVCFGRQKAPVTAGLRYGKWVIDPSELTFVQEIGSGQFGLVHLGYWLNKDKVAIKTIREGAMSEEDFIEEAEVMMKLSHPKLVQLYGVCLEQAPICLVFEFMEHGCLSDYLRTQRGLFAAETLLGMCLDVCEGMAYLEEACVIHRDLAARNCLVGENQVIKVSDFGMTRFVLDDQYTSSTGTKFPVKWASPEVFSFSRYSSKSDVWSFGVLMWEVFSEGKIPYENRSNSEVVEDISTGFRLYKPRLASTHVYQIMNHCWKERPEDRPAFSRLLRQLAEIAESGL

[11] = target: Mitogen-activated protein kinase kinase kinase 19 (Homo sapiens) (UniProt Q56UN5); assay: Binding affinity to wild-type human partial length YSK4 (T1019 to H1328 residues) expressed in HEK293 cells at 1 uM by Kinomescan method relative to control; assay type: cell-based
[12] = test system: Proto-oncogene tyrosine-protein kinase receptor Ret (Homo sapiens), P07949 [M918T]; assay: Binding affinity to human partial length RET M918T mutant (E713 to D1014 residues) expressed in Escherichia coli BL21 at 1 uM by Kinomescan method relative to control
[13] = test system: Receptor-type tyrosine-protein kinase FLT3 (Homo sapiens), P36888 [D835H]; assay: Binding affinity to human partial length FLT3 D835H mutant (V592 to Y969 residues) expressed in Escherichia coli BL21 at 1 uM by Kinomescan method relative to control
[14] = test system: Receptor-type tyrosine-protein kinase FLT3 (Homo sapiens), P36888 [UNDEFINED MUTATION]; assay: Binding affinity to human partial length FLT3 ITD/D835V double mutant expressed in Escherichia coli BL21 at 1 uM by Kinomescan method relative to control
[15] = target: Vascular endothelial growth factor receptor 2 (Homo sapiens) (UniProt P35968); assay: Binding affinity to wild-type human partial length VEGFR2 (R787 to P1253 residues) expressed in HEK293 cells at 1 uM by Kinomescan method relative to control; assay type: cell-based
[16] = target: STE20-like serine/threonine-protein kinase (Homo sapiens) (UniProt Q9H2G2); assay: Binding affinity to wild-type human partial length SLK (S14 to A307 residues) expressed in Escherichia coli BL21 at 1 uM by Kinomescan method relative to control
[17] = target: Serine/threonine-protein kinase TAO2 (Homo sapiens) (UniProt Q9UL54); assay: Binding affinity to wild-type human partial length TAOK2 (M1 to A320 residues) expressed in HEK293 cells at 1 uM by Kinomescan method relative to control; assay type: cell-based
Chain of Serine/threonine-protein kinase TAO2 (Homo sapiens) (Q9UL54 whole entry, the tested form may be a part): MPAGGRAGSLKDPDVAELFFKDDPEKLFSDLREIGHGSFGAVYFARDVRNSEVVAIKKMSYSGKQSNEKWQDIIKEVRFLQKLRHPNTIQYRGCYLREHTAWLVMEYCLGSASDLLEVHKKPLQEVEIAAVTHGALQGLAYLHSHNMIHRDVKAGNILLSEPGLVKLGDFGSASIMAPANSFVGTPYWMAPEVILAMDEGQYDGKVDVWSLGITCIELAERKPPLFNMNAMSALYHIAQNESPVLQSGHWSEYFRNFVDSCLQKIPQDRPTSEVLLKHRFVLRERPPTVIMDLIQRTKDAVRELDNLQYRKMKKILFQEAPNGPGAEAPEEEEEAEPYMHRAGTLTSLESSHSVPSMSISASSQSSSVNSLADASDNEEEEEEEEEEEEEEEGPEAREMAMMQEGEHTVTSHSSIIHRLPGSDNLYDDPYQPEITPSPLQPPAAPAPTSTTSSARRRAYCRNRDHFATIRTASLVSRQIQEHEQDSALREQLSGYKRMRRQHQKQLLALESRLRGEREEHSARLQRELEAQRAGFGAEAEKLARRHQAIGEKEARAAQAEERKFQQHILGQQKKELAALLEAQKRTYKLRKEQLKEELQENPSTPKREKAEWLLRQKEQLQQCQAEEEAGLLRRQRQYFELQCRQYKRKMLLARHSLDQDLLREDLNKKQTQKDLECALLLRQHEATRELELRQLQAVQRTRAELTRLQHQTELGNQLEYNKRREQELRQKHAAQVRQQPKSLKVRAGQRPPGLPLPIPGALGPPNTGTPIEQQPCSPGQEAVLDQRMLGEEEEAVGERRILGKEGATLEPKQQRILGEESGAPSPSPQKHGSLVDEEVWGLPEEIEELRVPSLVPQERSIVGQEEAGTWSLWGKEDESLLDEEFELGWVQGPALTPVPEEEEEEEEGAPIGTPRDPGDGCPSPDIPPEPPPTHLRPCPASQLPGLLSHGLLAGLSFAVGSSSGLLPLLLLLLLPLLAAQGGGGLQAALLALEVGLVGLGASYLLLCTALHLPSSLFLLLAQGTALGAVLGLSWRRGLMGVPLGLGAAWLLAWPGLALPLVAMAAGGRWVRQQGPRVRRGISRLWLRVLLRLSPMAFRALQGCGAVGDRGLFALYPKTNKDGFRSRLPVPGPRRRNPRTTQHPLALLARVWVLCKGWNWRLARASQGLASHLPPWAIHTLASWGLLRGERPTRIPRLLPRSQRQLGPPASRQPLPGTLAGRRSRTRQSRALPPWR

[18] = target: Ephrin type-B receptor 3 (Homo sapiens) (UniProt P54753); assay: Binding affinity to wild-type human partial length EPHB3 (Q599 to T928 residues) expressed in Escherichia coli BL21 at 1 uM by Kinomescan method relative to control
Chain of Ephrin type-B receptor 3 (Homo sapiens) (P54753 whole entry, the tested form may be a part): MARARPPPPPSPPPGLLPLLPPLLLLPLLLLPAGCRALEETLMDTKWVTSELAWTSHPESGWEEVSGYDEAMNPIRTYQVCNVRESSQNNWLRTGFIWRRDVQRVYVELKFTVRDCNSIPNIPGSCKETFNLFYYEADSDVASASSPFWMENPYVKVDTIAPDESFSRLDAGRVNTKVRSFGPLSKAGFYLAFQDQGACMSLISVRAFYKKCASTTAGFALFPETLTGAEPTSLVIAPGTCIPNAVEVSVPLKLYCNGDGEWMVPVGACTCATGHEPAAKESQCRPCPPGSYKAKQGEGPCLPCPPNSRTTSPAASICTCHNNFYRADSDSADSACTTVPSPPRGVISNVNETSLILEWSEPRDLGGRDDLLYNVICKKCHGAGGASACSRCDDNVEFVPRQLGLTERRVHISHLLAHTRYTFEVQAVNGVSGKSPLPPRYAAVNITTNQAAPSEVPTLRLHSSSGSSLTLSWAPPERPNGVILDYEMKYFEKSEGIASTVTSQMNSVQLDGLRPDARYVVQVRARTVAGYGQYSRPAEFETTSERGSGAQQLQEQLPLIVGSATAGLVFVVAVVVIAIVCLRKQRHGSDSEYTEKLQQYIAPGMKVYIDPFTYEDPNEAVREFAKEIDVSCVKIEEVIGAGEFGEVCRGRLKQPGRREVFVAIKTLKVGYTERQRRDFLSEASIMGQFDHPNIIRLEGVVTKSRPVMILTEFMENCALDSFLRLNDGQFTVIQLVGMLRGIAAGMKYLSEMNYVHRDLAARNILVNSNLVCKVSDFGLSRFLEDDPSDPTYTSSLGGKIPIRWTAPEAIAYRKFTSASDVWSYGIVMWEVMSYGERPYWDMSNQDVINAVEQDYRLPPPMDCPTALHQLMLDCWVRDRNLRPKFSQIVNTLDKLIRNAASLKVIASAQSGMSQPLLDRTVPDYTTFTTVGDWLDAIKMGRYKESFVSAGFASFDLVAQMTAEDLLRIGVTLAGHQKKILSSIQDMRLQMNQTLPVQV

[19] = target: Serine/threonine-protein kinase D1 (Homo sapiens) (UniProt Q15139); assay: Binding affinity to wild-type human partial length PRKD1 (G551 to E870 residues) expressed in Escherichia coli BL21 at 1 uM by Kinomescan method relative to control
[20] = test system: Phosphatidylinositol 4,5-bisphosphate 3-kinase catalytic subunit alpha isoform (Homo sapiens), P42336 [M1043I]; assay: Binding affinity to human partial length PIK3CA M1043I mutant (R108 to N1068 residues) expressed in HEK293 cells at 1 uM by Kinomescan method relative to control; assay type: cell-based
[21] = target: Mitogen-activated protein kinase kinase kinase 1 (Homo sapiens) (UniProt Q13233); assay: Binding affinity to wild-type human partial length MAP3K1 (L1202 to W1512 residues) expressed in HEK293 cells at 1 uM by Kinomescan method relative to control; assay type: cell-based
[22] = target: Serine/threonine-protein kinase VRK2 (Homo sapiens) (UniProt Q86Y07); assay: Binding affinity to wild-type human partial length VRK2 (M1 to T336 residues) expressed in HEK293 cells at 1 uM by Kinomescan method relative to control; assay type: cell-based
[23] = target: Dual specificity mitogen-activated protein kinase kinase 2 (Homo sapiens) (UniProt P36507); assay: Binding affinity to wild-type human full length MEK2 (M1 to V400 residues) expressed in HEK293 cells at 1 uM by Kinomescan method relative to control; assay type: cell-based; in short: as §1
[24] = target: Serine/threonine-protein kinase STK11 (Homo sapiens) (UniProt Q15831); assay: Binding affinity to wild-type human full length LKB1 (M1 to Q433 residues) expressed in Escherichia coli BL21 at 1 uM by Kinomescan method relative to control; in short: as §1
[25] = target: Serine/threonine-protein kinase 36 (Homo sapiens) (UniProt Q9NRP7); assay: Binding affinity to wild-type human partial length STK36 (M1 to T271 residues) expressed in Escherichia coli BL21 at 1 uM by Kinomescan method relative to control

Row | SMILES | Activity [1] | Activity [2] | Activity [3] | Activity [4] | Activity [5] | Activity [6] | Activity [7] | Activity [8] | Activity [9] | Activity [10] | Activity [11] | Activity [12] | Activity [13] | Activity [14] | Activity [15] | Activity [16] | Activity [17] | Activity [18] | Activity [19] | Activity [20] | also measured
1 | CCC(=O)Nc1ccc(C(=O)Nc2ccc(Nc3ncc4c(n3)N(C)c3ccc(C)cc3C(=O)N4C)cc2)cc1 | 47% | 97% | 100% | 65% | 93% | 100% | 65% | 89% | 100% | 76% | 77% | 71% | 87% | 100% | 76% | 87% | 100% | 88% | 97% | 83% | Activity [21]: 76%; Activity [22]: 61%; Activity [23]: 72%; Activity [24]: 94%; Activity [25]: 93%
2 | C=CC(=O)Nc1ccc(C(=O)Nc2ccc(Nc3ncc4c(n3)N(C)c3ccc(C)cc3C(=O)N4C)cc2)cc1 | 95% | 97% | 89% | 98% | 100% | 81% | 92% | 81% | 94% | 94% | 72% | 87% | 92% | 94% | 88% | 94% | 83% | 89% | 93% | 64% | Activity [21]: 83%; Activity [22]: 100%; Activity [23]: 86%; Activity [24]: 93%; Activity [25]: 100%
